PMC3512081 (Journal of immunology (Baltimore, Md. : 1950), 2011)
“And” between values parts separate entries of the source, which are not always exact repeats. Equal values may be shown once. Read-outs that look alike come from different tables or passages of the source.

How the values were obtained:
[1] = tested on: IDO-transduced (C7) EG7 cells; assay: 3H-L-tryptophan uptake by IDO positive EG7 cells; type: cell-based, mouse; conditions: for tryptophan uptake maintained: 0.05mM, EG7-C7 cells, absence of BCH; for fold lower affinity of the additional transporter versus the first transporter: IDO positive C7 cells, equation based on two independent systems; for effect on tryptophan uptake, inhibitor alone: IDO positive cells
In short: (§1)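 EG7 mouse T lymphoma cells: wild-type, GFP-only lentivirus controls, or an IDO/GFP lentivirus-transduced clone. Cultured 48 h, washed, then held 20-30 min in PBS or sodium-free choline buffer (pH 7.4). 3H-L-tryptophan was added at 50 pmol/ml and incubated a fixed time at 37°C. Uptake was stopped by spinning cells through oil. Competitors: BCH, D- or L-Met titrations, glutamine. Duplicate samples. Ki fitted assuming one or two transport systems.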

[2] = tested on: EG7 WT and GFP-transduced cells; assay: 3H-L-tryptophan uptake by IDO negative EG7 cells; type: cell-based, mouse
In short: as §1

[3] = tested on: IDO-lentivirus transduced or IFN-γ treated Hela cells; assay: 3H-L-tryptophan uptake by IDO positive Hela cells; type: cell-based, human; conditions: for Ki: read-out: Ki for 3H-tryptophan uptake; for effect of excess unlabelled amino acid on 3H-tryptophan uptake: high concentration (5mM glycine, histidine, glutamine)
In short: (§2)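 HeLa cells were used untreated, GFP-transduced, human-IDO lentivirus-transduced, or given 1000 U/ml IFNγ for 48 h, and assayed at 90-100% confluence. Preincubated 20-30 min in PBS or choline buffer (pH 7.4). 3H-L-tryptophan was added at 50 pmol/ml, with initial-rate uptake over 3 min at 37°C. Stopped with 20mM L-lysine in ice-cold PBS, then NaOH/SDS lysis and scintillation counting. Competitors: BCH, D/L-Met, 5mM histidine, glycine or glutamine, and titrations. Triplicates, normalized; Student's t-test.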

[4] = tested on: IDO induced tryptophan transporter; type: cell-based, human; conditions: for effect on tryptophan uptake in the presence of 2.5mM glutamine: IDO positive Hela cells, L-tryptophan at 2mM
In short: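 IFN-γ-treated or human IDO-lentivirus-transduced Hela cells are grown 48h to 90-100% confluence, washed, then preincubated 20-30 min in PBS or choline buffer (pH 7.4). Add 3H-L-tryptophan at 50pmol/ml with competing amino acid and take uptake at 37°C under initial-rate conditions over 3 min. Stop with 20mM L-lysine in ice-cold PBS, lyse in 1% NaOH/0.1% SDS, and count by liquid scintillation.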

[5] = tested on: WT and GFP-transduced Hela cells; assay: 3H-L-tryptophan uptake by IDO negative Hela cells; type: cell-based, human; conditions: for effect of excess unlabelled amino acid on 3H-tryptophan uptake: IDO negative Hela cells, high concentration (5mM glycine, histidine, glutamine)
In short: as §2

[6] = tested on: histidine uptake; assay: 14C-histidine uptake; type: cell-based; conditions: data not shown
[7] = tested on: activated human T cells; assay: Tryptophan uptake by activated human T cells; type: cell-based; conditions: preliminary data, not shown
[8] = WT and GFP-transduced Hela cells

For `NC1(C(=O)O)CC2CCC1C2` (stereo not drawn) [BCH, 2-aminobicyclo-(2,2,1)-heptane-2-carboxylic acid], the “effect on transporter-mediated 3H-L-tryptophan uptake” value ([1]; high concentrations, IDO positive EG7 cells, sodium-free) was “completely abolished”, the “effect on transporter-mediated 3H-L-tryptophan uptake” value ([2]; high concentrations, EG7-WT and GFP cells, sodium-free) was “completely abolished” and the Ki ([3]; IDO transduced Hela cells) was roughly 300 µM. For the same molecule, the Ki ([3]; IFN-γ treated Hela cells) was roughly 600 µM, the “effect on tryptophan uptake in the presence of 2.5mM glutamine” value (from here on “effect … of 2.5mM glutamine”) [4] was “no additional inhibition” and the “effect on 3H-tryptophan uptake” value [5, 8] was “strongly inhibited”. The Ki ([5]; read-out: Ki for 3H-tryptophan uptake, control Hela cells) was 12 µM.

For `CSCC[C@@H](N)C(=O)O` [D-Met, D-Methionine], the tryptophan uptake maintained [1] was “greater than 40%”, the “fold higher Ki in IDO positive cells than IDO negative cells” value ([1]; EG7 cells, single uptake system calculation) was “approximately 10 fold” and the “fold lower affinity of the additional transporter versus the first transporter” value [1] was 10 fold. The Ki ([1]; read-out: Ki calculated based on a single tryptophan uptake system, IDO positive EG7 cells) was 100 to 300 µM, the “inhibition of tryptophan uptake” value ([2]; 0.05mM, WT and GFP-expressing EG7 cells, absence of BCH) was “over 80%” and the “effect on 3H-tryptophan uptake” value [5, 8] was “strongly inhibited”.

`N[C@H](Cc1c[nH]c2ccccc12)C(=O)O` [D-tryptophan] was tested, and the “effect … of 2.5mM glutamine” value [4] was “minimal inhibition”.

`N[C@@H](Cc1ccc(O)c(O)c1)C(=O)O` [L-Dopa, L-3,4-dihydroxyphenylalanine] was tested, and the “effect … of 2.5mM glutamine” value [4] was “inhibited”.

In the case of `CSCC[C@H](N)C(=O)O` [L-Met, L-methionine], the tryptophan uptake maintained [1] is reported as “greater than 40%”, the “fold lower affinity of the additional transporter versus the first transporter” value [1] is reported as 10 fold and the inhibition at 50 µM ([2]; Mus musculus, EG7, read-out: inhibition of tryptophan uptake) is reported as greater than 80%. The “effect on 3H-tryptophan uptake” value [5, 8] was “strongly inhibited”.

For `CNC(C)(C)C(=O)O` [MeAIB, methyl-aminoisobutyric acid], the “effect on tryptophan uptake, inhibitor alone” value ([1]; data not shown) was “minimal effect”.

In the case of `CCN1C(=O)C=CC1=O` [NEM, N-ethyl maleimide], the “effect on tryptophan uptake, inhibitor alone” value ([1]; data not shown) is reported as “minimal effect”.

In the case of `NC(=O)CC[C@H](N)C(=O)O` [glutamine], the “tryptophan uptake in the presence of glutamine” value ([1]; murine EG7-IDO positive cells, data not shown) is reported as “resistant to inhibition”, the “tryptophan uptake in the presence of glutamine” value ([2]; WT and GFP-transduced EG7 cells, data not shown) is reported as “inhibited” and the tryptophan uptake maintained ([3]; 5mM, IDO positive Hela cells) is reported as “over 50%”. For the same molecule, the “fold increase in Ki for IDO positive cells compared with IDO negative controls” value ([3]; Hela cells) was 10 fold, the “effect of excess unlabelled amino acid on 3H-tryptophan uptake” value (from here on “effect of excess unlabelled amino acid”) ([3]; IDO positive Hela cells) was “a proportion of the tryptophan uptake was retained” and the “effect on uptake of 14C-histidine” value [6] was “inhibited”. The “sensitivity of tryptophan uptake to inhibition” value [7] was “highly sensitive to inhibition”, the “effect of excess unlabelled amino acid” value [5] was “completely inhibited” and the “effect of glutamine alone on tryptophan uptake” value [5, 8] was “completely abolished”.

With `NCC(=O)O` [glycine] the “effect of excess unlabelled amino acid” value ([3]; IDO positive Hela cells) was “no effect” and the “effect of excess unlabelled amino acid” value [5] was “no effect”.

`N[C@@H](Cc1c[nH]cn1)C(=O)O` [histidine] was tested, and the “fold increase in Ki for IDO positive cells compared with IDO negative controls” value ([3]; Hela cells) was 10 fold, the “effect of excess unlabelled amino acid” value ([3]; IDO positive Hela cells) was “a proportion of the tryptophan uptake was retained” and the “effect on uptake of 14C-histidine” value [6] was “inhibited”. For the same molecule, the “effect of excess unlabelled amino acid” value [5] was “completely inhibited”.

For `N[C@@H](Cc1ccccc1)C(=O)O` [phenylalanine], the “effect … of 2.5mM glutamine” value [4] was “inhibited” and the “inhibition of tryptophan uptake in the presence of glutamine” value ([4]; IFN-γ-treated and IDO transduced Hela cells, 2.5mM glutamine) was “over 50%”.

With `N[C@@H](Cc1c[nH]c2ccccc12)C(=O)O` [tryptophan, L-tryptophan] the “calculated Ki compared between cell types” value ([3]; Hela cells, IDO positive versus IDO negative) was “almost identical”, the “effect of excess unlabelled amino acid” value ([3]; IDO positive Hela cells) was “effectively competed” and the “effect on uptake of 14C-histidine” value [6] was “inhibited”. For the same molecule, the “effect … of 2.5mM glutamine” value [4] was “reduced to baseline”, the Ki ([4]; read-out: Ki of the induced glutamine-resistant 3H-tryptophan transport, IDO positive tumor cells, 2.5mM glutamine) was 2.3 to 4.2 µM and 3 µM and the “effect of excess unlabelled amino acid” value [5] was “effectively competed”.

With `N[C@@H](Cc1ccc(O)cc1)C(=O)O` [tyrosine] the “effect … of 2.5mM glutamine” value [4] was “little additional effect”.
